# The source made the active and inactive calls. No cut-off for these calls is given here.
# Legend:
# IEC-18 [1] = assay: Inhibition of p38 MAPK-induced COX-2 expression in rat IEC-18 cells at 10 uM incubated for 1 hr prior to LPS challenge measured after 24 hrs by Western blot analysis; assay type: cell-based
# Summary of the method: (§1)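 IEC-18 rat intestinal epithelial cells were seeded at 2.5 × 10^5 cells/mL in DMEM (4.5 g/L glucose, 5% FBS) at 37 °C and 5% CO2. After 24 h the medium was switched to 0.5% FBS. Cells were pretreated with compound for 1 h, then stimulated with LPS 1 μg/mL: 30 min for phospho-p38 and 24 h for COX-2. Cytosolic protein (25 μg) was run on Western blots. Each result is the mean of at least three independent experiments.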
# IEC-18 [2] = assay: Inhibition of LPS-induced p38 MAPK phosphorylation in rat IEC-18 cells at 10 uM incubated for 1 hr prior to LPS challenge measured after 30 mins by Western blot analysis; assay type: cell-based; summary of the method: as §1
# [3] = Wound healing activity in rat IEC-18 cells assessed as reduction of cell migration at 10 uM after 24 hrs relative to control; assay type: functional; parameters: scale not given: the % may be the effect or the level left
# Summary of the method: (§2)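 Confluent IEC-18 cells (from 2.5 × 10^5 cells/mL seeding) were moved to 0.5% FBS DMEM and scraped. They were then treated with test substance at 10 and 100 μM, or dexamethasone 10 μM. Migration was counted blind as cells crossing the wound border in a defined area from 0 to 24 h, using photomicrographs at 200×. n = 10.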
# [4] = Antiproliferative activity against rat IEC-18 cells at 10 uM after 24 hrs by MTT assay; assay type: cell-based; settings: iec-18, 24 h
# Mus musculus [5] = assay: Toxicity in C57BL/6 mouse assessed as effect on viability at 500 mg/kg/day administered through diet for total of 4 weeks for alternative weeks with water measured after 56 days; assay type: organism-based; settings: in vivo, 1344 h
# Mus musculus [6] = assay: Antiinflammatory activity in C57BL/6 mouse DSS-induced chronic colitis model assessed as reduction of stool consistency at 500 mg/kg/day administered through diet for total of 4 weeks for alternative weeks with water measured after 56 days; assay type: functional, organism-based
# Summary of the method: (§3)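 Mice and schedule as in the chronic DSS model: four 7-day DSS cycles (1%, 1%, 2%, 2%), each followed by 7 days water, with a diet containing 0.25% test substance. At day 56, stool consistency (normal, loose, diarrhea) and gross rectal bleeding (visible fecal blood, anal examination) were scored within the DAI. n = 10.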
# Mus musculus [7] = assay: Antiinflammatory activity in C57BL/6 mouse DSS-induced chronic colitis model assessed as decrease in severity of progressive chronic injury at 500 mg/kg/day administered through diet for total of 4 weeks for alternative weeks with water measured after 56 days; assay type: functional, organism-based
# Mus musculus [8] = assay: Antiinflammatory activity in C57BL/6 mouse DSS-induced chronic colitis model assessed as reduction of mucosal injury at 500 mg/kg/day administered through diet for total of 4 weeks for alternative weeks with water measured after 56 days by hematoxylin-eosin staining; assay type: functional, organism-based
# Mus musculus [9] = assay: Antiinflammatory activity in C57BL/6 mouse DSS-induced chronic colitis model assessed as induction of IL-10 production in colon at 500 mg/kg/day administered through diet for total of 4 weeks for alternative weeks with water measured after 56 days by ELISA relative to DSS-treated mouse; assay type: functional; settings: C57BL/6, Colon
# Summary of the method: (§4)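 Mice were female C57BL/6 on the chronic DSS schedule: 1% DSS in cycles 1–2, 2% in cycles 3–4, each cycle 7 days DSS then 7 days water. Diet carried 0.25% test substance for 56 days. Colon powder was suspended 20% w/v in PBS/0.1% NP-40, sonicated and spun at 20000g. IL-6, IL-1β and IL-10 were measured in supernatants by ELISA as pg/mL per mg protein. Mean ± SEM, n = 7.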
# Mus musculus [10] = assay: Antiinflammatory activity in C57BL/6 mouse DSS-induced chronic colitis model assessed as downregulation of iNOS expression in colon at 500 mg/kg/day administered through diet for total of 4 weeks for alternative weeks with water measured after 56 days by Western blot analysis relative to DSS-treated mouse; assay type: functional
# Mus musculus [11] = assay: Antiinflammatory activity in C57BL/6 mouse DSS-induced chronic colitis model assessed as downregulation of COX-2 expression in colon at 500 mg/kg/day administered through diet for total of 4 weeks for alternative weeks with water measured after 56 days by Western blot analysis relative to DSS-treated mouse; assay type: functional
# IEC-18 [12] = assay: Inhibition of LPS-induced p38 MAPK phosphorylation in rat IEC-18 cells at 100 uM incubated for 1 hr prior to LPS challenge measured after 30 mins by Western blot analysis; assay type: cell-based
# Summary of the method: (§5)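 IEC-18 cells were seeded at 2.5 × 10^5 cells/mL in DMEM with 5% FBS; after 24 h the medium was switched to 0.5% FBS. Cells were pretreated 1 h with test substance at 100 μM (SB 203580 10 μM as reference), then given LPS 1 μg/mL. Phospho-p38 was read at 30 min and COX-2 at 24 h by Western blot (25 μg protein, 1:1000 antibodies, β-actin normalized). n = 6.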
# Mus musculus [13] = assay: Antiinflammatory activity in C57BL/6 mouse DSS-induced chronic colitis model assessed as reduction of rectal bleeding at 500 mg/kg/day administered through diet for total of 4 weeks for alternative weeks with water measured after 56 days; assay type: functional, organism-based; summary of the method: as §3
# Mus musculus [14] = assay: Antiinflammatory activity in C57BL/6 mouse DSS-induced chronic colitis model assessed as reduction of edema at 500 mg/kg/day administered through diet for total of 4 weeks for alternative weeks with water measured after 56 days by hematoxylin-eosin staining; assay type: functional, organism-based
# Mus musculus [15] = assay: Antiinflammatory activity in C57BL/6 mouse DSS-induced chronic colitis model assessed as reduction of colon weight to length ratio at 500 mg/kg/day administered through diet for total of 4 weeks for alternative weeks with water measured after 56 days; assay type: functional, organism-based
# Summary of the method: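 Female C57BL/6 mice received four DSS cycles: 7 days DSS in drinking water (1%, then 2% in cycles 3–4) followed by 7 days water. Diet contained 0.25% test substance, about 500 mg/kg/day. At day 56, colons were removed, rinsed in cold PBS, blotted, weighed and measured to give weight/length (mg/cm). n = 10.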
# [16] = Wound healing activity in rat IEC-18 cells assessed as induction of wound closure at 10 uM after 24 hrs relative to dexamethasone; assay type: functional; summary of the method: as §2
# Mus musculus [17] = assay: Antiinflammatory activity in C57BL/6 mouse DSS-induced chronic colitis model assessed as downregulation of p38 MAPK phosphorylation in colon at 500 mg/kg/day administered through diet for 4 weeks measured after 56 days by Western blot analysis relative to DSS-treated mouse; assay type: functional
# Mus musculus [18] = assay: Antiinflammatory activity in C57BL/6 mouse DSS-induced chronic colitis model assessed as leukocyte infiltration into mucosal tissue at 500 mg/kg/day administered through diet for total of 4 weeks for alternative weeks with water measured after 56 days by hematoxylin-eosin staining; assay type: functional, organism-based
# Mus musculus [19] = assay: Antiinflammatory activity in C57BL/6 mouse DSS-induced chronic colitis model assessed as decrease in myeloperoxidase activity measured reduction of neutrophil accumulation in colon at 500 mg/kg/day administered through diet for total of 4 weeks for alternative weeks with water measured after 56 days by spectrophotometric analysis relative to DSS-treated mouse; assay type: functional; parameters: scale not given: the % may be the effect or the level left
# Summary of the method: (§6)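 Female C57BL/6 mice, 6−8 weeks, 18−20 g. Four DSS cycles in drinking water (1% in cycles 1–2, 2% in cycles 3–4; each 7 days DSS, then 7 days water). Diet held 0.25% test substance (about 500 mg/kg/day). Colons taken at day 56 and homogenized in 80 mM phosphate pH 5.4 with 0.5% HTAB. MPO read with TMB/H2O2, 37 °C 3 min, 630 nm. EPO read with o-phenylenediamine/H2O2, 2 min room temperature, 490 nm. NAG read with 4-nitrophenyl N-acetyl-β-D-glucosaminide, 37 °C 5 min, 405 nm. Mean ± SEM, n = 7.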
# Mus musculus [20] = assay: Antiinflammatory activity in C57BL/6 mouse DSS-induced chronic colitis model assessed as up regulation of annexin A1 mRNA expression in colon at 500 mg/kg/day administered through diet for total of 4 weeks for alternative weeks with water measured after 56 days by RT-PCR analysis relative to DSS-treated control; assay type: functional
# Summary of the method: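 Female C57BL/6 mice (6−8 weeks, 18−20 g) got four cycles of 7 days DSS in drinking water (1% cycles 1–2, 2% cycles 3–4) then 7 days water, with diet at 0.25% test agent throughout. Colons were taken at day 56. cDNA from 500 ng RNA was amplified with annexin A1 primers (25 cycles: 94/60/72 °C, 1 min each) and run on 2% agarose gel.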
# Mus musculus [21] = assay: Antiinflammatory activity in C57BL/6 mouse DSS-induced chronic colitis model assessed as inhibition of IL-6 production in colon at 500 mg/kg/day administered through diet for total of 4 weeks for alternative weeks with water measured after 56 days by ELISA relative to DSS-treated mouse; assay type: functional; settings: C57BL/6, Colon; summary of the method: as §4
# Mus musculus [22] = assay: Antiinflammatory activity in C57BL/6 mouse DSS-induced chronic colitis model assessed as effect on NFkappaB pathway in colon at 500 mg/kg/day administered through diet for total of 4 weeks for alternative weeks with water measured after 56 days by Western blot analysis; assay type: functional, organism-based
# Mus musculus [23] = assay: Antiinflammatory activity in C57BL/6 mouse DSS-induced chronic colitis model assessed as decrease in N-acetylglucosaminidase activity measured reduction of macrophage accumulation in colon at 500 mg/kg/day administered through diet for total of 4 weeks for alternative weeks with water measured after 56 days by spectrophotometric analysis relative to DSS-treated mouse; assay type: functional; parameters: scale not given: the % may be the effect or the level left; summary of the method: as §6
# Mus musculus [24] = assay: Antiinflammatory activity in C57BL/6 mouse DSS-induced chronic colitis model assessed as decrease in eosinophil peroxidase activity measured reduction of eosinophil accumulation in colon at 500 mg/kg/day administered through diet for total of 4 weeks for alternative weeks with water measured after 56 days by spectrophotometric analysis relative to DSS-treated mouse; assay type: functional; parameters: scale not given: the % may be the effect or the level left; summary of the method: as §6
# [25] = Wound healing activity in rat IEC-18 cells assessed as induction of wound closure at 100 uM after 24 hrs relative to dexamethasone; assay type: functional; summary of the method: as §2
# Mus musculus [26] = assay: Antiinflammatory activity in C57BL/6 mouse DSS-induced chronic colitis model assessed as prevention of body weight loss at 500 mg/kg/day administered through diet for total of 4 weeks for alternative weeks with water measured after 56 days; assay type: functional, organism-based
# Mus musculus [27] = assay: Antiinflammatory activity in C57BL/6 mouse DSS-induced chronic colitis model assessed as inhibition of IL-1beta production in colon at 500 mg/kg/day administered through diet for total of 4 weeks for alternative weeks with water measured after 56 days by ELISA relative to DSS-treated mouse; assay type: functional; settings: C57BL/6, Colon; summary of the method: as §4
# IEC-18 [28] = assay: Inhibition of p38 MAPK-induced COX-2 expression in rat IEC-18 cells at 100 uM incubated for 1 hr prior to LPS challenge measured after 24 hrs by Western blot analysis; assay type: cell-based; summary of the method: as §5
# [29] = Antiproliferative activity against rat IEC-18 cells at 10 to 100 uM after 24 hrs by MTT assay; assay type: cell-based; settings: iec-18, 24 h
# Summary of the method: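 IEC-18 rat epithelial cells (passages 18–22) were seeded at 2.5 × 10^5 cells/mL in DMEM (4.5 g/L glucose, 5% FBS). After 24 h the medium was switched to 0.5% FBS and test substance was added at 10 and 100 μM, with dexamethasone 10 μM as reference. Proliferation was read by MTT at 24 h. n = 10.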
compound,measurement,setting,value
C[S+]([O-])c1ccc(-c2nc(-c3ccc(F)cc3)c(-c3ccncc3)[nH]2)cc1 (centres undefined),inhibition,IEC-18 [1],70%
same,inhibition,IEC-18 [2],Active
C[C@@H]1C[C@H]2[C@@H]3CCC4=CC(=O)C=C[C@]4(C)[C@@]3(F)[C@@H](O)C[C@]2(C)[C@@]1(O)C(=O)CO [DEXAMETHASONE],Activity,[3],20%
same,Activity,[4],Non-toxic
C/C=C1/[C@H](O[C@@H]2O[C@H](CO)[C@@H](O)[C@H](O)[C@H]2O)OC=C(C(=O)OC)[C@H]1CC(=O)OCCc1ccc(O)c(O)c1 [OLEUROPEIN],Activity,Mus musculus [5],Non-toxic
same,Activity,Mus musculus [6],Active
same,Activity,Mus musculus [7],Active
same,Activity,Mus musculus [8],Active
same,induction in vivo at 500 mg/kg/day,Mus musculus [9],34%
same,Activity,Mus musculus [10],58%
same,Activity,Mus musculus [11],68%
same,inhibition,IEC-18 [12],Active
same,Activity,Mus musculus [13],Active
same,Activity,Mus musculus [14],Active
same,Activity,Mus musculus [15],Active
same,Activity,[16],57%
same,Activity,Mus musculus [17],<=65%
same,Activity,Mus musculus [18],Active
same,Activity,Mus musculus [19],36%
same,fold change (FC),Mus musculus [20],46
same,inhibition in vivo at 500 mg/kg/day,Mus musculus [21],37%
same,Activity,Mus musculus [22],inactive
same,Activity,Mus musculus [23],42%
same,Activity,Mus musculus [24],46%
same,Activity,[25],80%
same,Activity,Mus musculus [26],Active
same,inhibition in vivo at 500 mg/kg/day,Mus musculus [27],25%
same,inhibition,IEC-18 [28],83%
same,Activity,[29],Non-toxic

# Reference: ChEMBL document CHEMBL2385003, “Oleuropein protects against dextran sodium sulfate-induced chronic colitis in mice” (J Nat Prod, 2013)
